Reference: ChEMBL document CHEMBL3616436, “Synthesis, cytotoxicity and antimicrobial activity of thiourea derivatives incorporating 3-(trifluoromethyl)phenyl moiety” (Eur J Med Chem, 2015)
Converted amounts (≈) assume the structure as drawn.

What was measured:
[1] = Cytotoxicity against BHK cells assessed as cell viability after 48 to 96 hrs by MTT assay; assay type: cell-based, Mesocricetus auratus; conditions: hamster
[2] = system: Staphylococcus aureus; test: Antimicrobial activity against hospital methicillin-resistant Staphylococcus aureus 54/05 after 18 hrs by twofold serial microdilution method; assay type: functional; conditions: 54/05, 18 h
Method in brief: (§1)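 Twofold serial microdilution in Mueller-Hinton broth. Compound stock was made in DMSO and diluted in sterile water. Tested range was 0.125–512 µg/mL. Final inoculum was 10^5 CFU/mL. Plates were incubated 18 h at 35 °C. MIC is the lowest concentration preventing visible growth.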

[3] = Cytotoxicity against human MT4 cells; assay type: cell-based
[4] = system: Bacillus subtilis; test: Antimicrobial activity against Bacillus subtilis ATCC 6633 at 400 ug after 18 hrs by disc-diffusion method; assay type: functional; conditions: ATCC 6633, 18 h, read-out: IZ
Method in brief: (§2)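 Disc diffusion on Mueller-Hinton II agar per CLSI; 9 mm paper discs loaded with 400 µg compound from DMSO solution, dried, placed on agar; growth inhibition zone diameter read after 18 h at 35°C.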

[5] = system: Staphylococcus epidermidis; test: Ratio of ciprofloxacin MIC to compound MIC for hospital methicillin-resistant Staphylococcus epidermidis 24/04 after 18 hrs by twofold serial microdilution method; assay type: functional
[6] = system: Staphylococcus aureus; test: Ratio of ciprofloxacin MIC to compound MIC for hospital methicillin-resistant Staphylococcus aureus 79/05 after 18 hrs by twofold serial microdilution method; assay type: functional
Method in brief: (§3)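 Ratio of MICs for ciprofloxacin and test agent, each from twofold serial broth microdilution in Mueller-Hinton broth following CLSI guidelines. DMSO stock was diluted in sterile water to 0.125–512 µg/mL, with a final inoculum of 10^5 CFU/mL.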

[7] = Cytotoxicity against African green monkey Vero 76 cells assessed as cell viability after 48 to 96 hrs by crystal violet staining; assay type: cell-based; conditions: chlorocebus sabaeus
[8] = system: Staphylococcus epidermidis; test: Antimicrobial activity against hospital methicillin-resistant Staphylococcus epidermidis 63/04 after 18 hrs by twofold serial microdilution method; assay type: functional; conditions: 63/04, 18 h; method in brief: as §1
[9] = system: Micrococcus luteus; test: Antimicrobial activity against Micrococcus luteus ATCC 9341 at 400 ug after 18 hrs by disc-diffusion method; assay type: functional; conditions: ATCC 9341, 18 h, read-out: IZ; method in brief: as §2
[10] = system: Staphylococcus aureus; test: Antimicrobial activity against Staphylococcus aureus NCTC 4163 at 400 ug after 18 hrs by disc-diffusion method; assay type: functional; conditions: NCTC 4163, 18 h, read-out: IZ; method in brief: as §2
[11] = system: Staphylococcus aureus; test: Ratio of ciprofloxacin MIC to compound MIC for hospital methicillin-resistant Staphylococcus aureus 54/05 after 18 hrs by twofold serial microdilution method; assay type: functional; method in brief: as §3
[12] = system: Staphylococcus epidermidis; test: Antimicrobial activity against hospital methicillin-resistant Staphylococcus epidermidis 24/04 after 18 hrs by twofold serial microdilution method; assay type: functional; conditions: 24/04, 18 h; method in brief: as §1
[13] = system: Staphylococcus aureus; test: Antimicrobial activity against hospital methicillin-resistant Staphylococcus aureus 57/05 after 18 hrs by twofold serial microdilution method; assay type: functional; conditions: 57/05, 18 h; method in brief: as §1
[14] = system: Staphylococcus epidermidis; test: Antimicrobial activity against hospital methicillin-resistant Staphylococcus epidermidis 151/04 after 18 hrs by twofold serial microdilution method; assay type: functional; conditions: 151/04, 18 h; method in brief: as §1
[15] = system: Staphylococcus epidermidis; test: Antimicrobial activity against hospital methicillin-resistant Staphylococcus epidermidis 23/04 after 18 hrs by twofold serial microdilution method; assay type: functional; conditions: 23/04, 18 h; method in brief: as §1
[16] = system: Staphylococcus aureus; test: Antimicrobial activity against hospital methicillin-resistant Staphylococcus aureus 522/11 after 18 hrs by twofold serial microdilution method; assay type: functional; conditions: 522/11, 18 h; method in brief: as §1
[17] = system: Staphylococcus epidermidis; test: Antimicrobial activity against hospital methicillin-resistant Staphylococcus epidermidis 62/04 after 18 hrs by twofold serial microdilution method; assay type: functional; conditions: 62/04, 18 h; method in brief: as §1
[18] = system: Staphylococcus epidermidis; test: Antimicrobial activity against Staphylococcus epidermidis ATCC 12228 after 18 hrs by twofold serial microdilution method; assay type: functional; conditions: ATCC 12228, 18 h
[19] = system: Staphylococcus epidermidis; test: Ratio of ciprofloxacin MIC to compound MIC for hospital methicillin-resistant Staphylococcus epidermidis 151/04 after 18 hrs by twofold serial microdilution method; assay type: functional; method in brief: as §3
[20] = system: Staphylococcus aureus; test: Ratio of ciprofloxacin MIC to compound MIC for hospital methicillin-resistant Staphylococcus aureus 53/05 after 18 hrs by twofold serial microdilution method; assay type: functional; method in brief: as §3
[21] = system: Staphylococcus aureus; test: Antimicrobial activity against Staphylococcus aureus ATCC 6538 at 400 ug after 18 hrs by disc-diffusion method; assay type: functional; conditions: ATCC 6538, 18 h, read-out: IZ; method in brief: as §2
[22] = system: Staphylococcus epidermidis; test: Ratio of ciprofloxacin MIC to compound MIC for hospital methicillin-resistant Staphylococcus epidermidis […]/[…] after 18 hrs by twofold serial microdilution method; assay type: functional, 16/04
[23] = system: Staphylococcus aureus; test: Antimicrobial activity against Staphylococcus aureus ATCC 6538 after 18 hrs by twofold serial microdilution method; assay type: functional; conditions: ATCC 6538, 18 h
[24] = system: Staphylococcus aureus; test: Antimicrobial activity against Staphylococcus aureus ATCC 29213 after 18 hrs by twofold serial microdilution method; assay type: functional; conditions: ATCC 29213, 18 h
[25] = system: Staphylococcus aureus; test: Ratio of ciprofloxacin MIC to compound MIC for hospital methicillin-resistant Staphylococcus aureus 81/05 after 18 hrs by twofold serial microdilution method; assay type: functional; method in brief: as §3
[26] = system: Staphylococcus aureus; test: Ratio of ciprofloxacin MIC to compound MIC for hospital methicillin-resistant Staphylococcus aureus 573/11 after 18 hrs by twofold serial microdilution method; assay type: functional; method in brief: as §3
[27] = system: Staphylococcus epidermidis; test: Antimicrobial activity against Staphylococcus epidermidis ATCC 35984 after 18 hrs by twofold serial microdilution method; assay type: functional; conditions: ATCC 35984, 18 h
[28] = Cytotoxicity against bovine MDBK cells assessed as cell viability after 48 to 96 hrs by MTT assay; assay type: cell-based, Bos taurus; conditions: cattle
[29] = system: Vesicular stomatitis virus; test: Antiviral activity against Vesicular stomatitis virus ATCC VR 1540 infected in African green monkey Vero 76 cells assessed as reduction of virus-plaque formation after 2 days by crystal violet staining; assay type: functional, organism-based; conditions: ATCC VR 1540, Vero, 48 h
[30] = Antiviral activity against Bovine viral diarrhea virus 1-NADL ATCC VR-534 infected in MDBK cells assessed as protection against virus-induced cytopathogenicity after 3 to 4 days by MTT assay; assay type: functional, cell-based; conditions: Bovine viral diarrhea virus isolates and strains, ATCC VR-534, MDBK
Method in brief: (§4)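 Cells seeded in 96-well plates (BHK 5x10^4, MDBK 3x10^4 cells/well), grown overnight to confluence, infected at m.o.i. 0.01 (BHK for Reo-1, MDBK for BVDV); serial compound dilutions in maintenance medium with 0.5% inactivated FBS added after 1 h; viability by MTT after 3–4 days at 37°C; EC50 for 50% protection by linear regression.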

[31] = system: Staphylococcus epidermidis; test: Antimicrobial activity against hospital methicillin-resistant Staphylococcus epidermidis 76/04 after 18 hrs by twofold serial microdilution method; assay type: functional; conditions: 76/04, 18 h; method in brief: as §1
[32] = system: Mycobacterium tuberculosis; test: Antimycobacterial activity against drug-sensitive Mycobacterium tuberculosis Spec. 192; assay type: functional
Method in brief: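 Classical test-tube successive-dilution method in Youmans' modification of Proskauer and Beck liquid medium with 10% bovine serum. Inoculum came from 14-day cultures. DMSO stock was 10 mg/mL, diluted geometrically in medium. Tubes were incubated at 37 °C. Concentrations tested were 3.1, 6.2, 12.5, 25, 50 and 100 µg/ml. MIC is the minimum concentration inhibiting growth relative to compound-free tubes.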

[33] = system: Mammalian orthoreovirus 1; test: Antiviral activity against Reovirus type-1 ATCC VR-214 infected in BHK cells assessed as protection against virus-induced cytopathogenicity after 3 to 4 days by MTT assay; assay type: functional, cell-based; conditions: Mammalian orthoreovirus 1, ATCC VR-214, BHK; method in brief: as §4

| Structure (SMILES) | CC50 [1] [µM] | MIC [2] [µg/mL] | CC50 [3] [µM] | zone of inhibition at 400 µg/disc [4] [mm] | Ratio [5] | MIC [8] [µg/mL] | zone of inhibition at 400 µg/disc [9] [mm] | zone of inhibition at 400 µg/disc [10] [mm] | MIC [12] [µg/mL] | MIC [13] [µg/mL] | MIC [14] [µg/mL] | MIC [15] [µg/mL] | MIC [16] [µg/mL] | MIC [17] [µg/mL] | MIC [18] [µg/mL] | zone of inhibition at 400 µg/disc [21] [mm] | MIC [23] [µg/mL] | MIC [24] [µg/mL] | MIC [27] [µg/mL] | MIC [31] [µg/mL] | also measured |
| --- | --- | --- | --- | --- | --- | --- | --- | --- | --- | --- | --- | --- | --- | --- | --- | --- | --- | --- | --- | --- | --- |
| Fc1cccc(NC(=S)Nc2cccc(C(F)(F)F)c2)c1 | 9.4 | 8 (≈ 25.5 µM) | 20 | 20 | 128 | 16 (≈ 50.9 µM) | 23 | 20 | 8 (≈ 25.5 µM) | 4 (≈ 12.7 µM) | 16 (≈ 50.9 µM) | 8 (≈ 25.5 µM) | 8 (≈ 25.5 µM) | 8 (≈ 25.5 µM) | 8 (≈ 25.5 µM) | 20 | 4 (≈ 12.7 µM) | 8 (≈ 25.5 µM) | 8 (≈ 25.5 µM) | 16 (≈ 50.9 µM) | Ratio [6]: 128; CC50 [7]: 20 µM; Ratio [11]: 128; Ratio [19]: 128; Ratio [20]: 128; Ratio [22]: 128; Ratio [25]: 128; Ratio [26]: 128; CC50 [28]: 10 µM; EC50 [29]: > 20 µM; EC50 [30]: > 10 µM; MIC [32]: > 100 µg/mL; EC50 [33]: > 9.4 µM |
| O=C(O)c1cn(C2CC2)c2cc(N3CCNCC3)c(F)cc2c1=O [CIPROFLOXACIN] | – | – | – | 40 | – | 4 (≈ 12.1 µM) | 24 | 26 | 64 (≈ 193 µM) | 128 (≈ 386 µM) | 4 (≈ 12.1 µM) | 2 (≈ 6.04 µM) | 128 (≈ 386 µM) | 0.125 (≈ 0.377 µM) | 0.25 (≈ 0.754 µM) | 28 | 0.25 (≈ 0.754 µM) | 0.5 (≈ 1.51 µM) | 0.25 (≈ 0.754 µM) | 0.125 (≈ 0.377 µM) | – |
| FC(F)(F)c1cccc(NC(S)=NCc2ccccc2)c1 | 45 | 8 (≈ 25.8 µM) | 45 | 16 | 128 | 16 (≈ 51.6 µM) | 19 | 18 | 16 (≈ 51.6 µM) | 8 (≈ 25.8 µM) | 16 (≈ 51.6 µM) | 16 (≈ 51.6 µM) | 16 (≈ 51.6 µM) | 16 (≈ 51.6 µM) | 32 (≈ 103 µM) | 15 | 8 (≈ 25.8 µM) | 8 (≈ 25.8 µM) | 16 (≈ 51.6 µM) | 8 (≈ 25.8 µM) | Ratio [6]: 128; CC50 [7]: 35 µM; Ratio [11]: 128; Ratio [19]: 128; Ratio [20]: 128; Ratio [22]: 128; Ratio [25]: 128; Ratio [26]: 128; CC50 [28]: 40 µM; EC50 [29]: > 35 µM; EC50 [30]: > 40 µM; MIC [32]: 25 µg/mL (≈ 80.6 µM); EC50 [33]: > 45 µM |
| Fc1ccc(NC(=S)Nc2cccc(C(F)(F)F)c2)cc1Cl | 10 | 1 (≈ 2.87 µM) | 8 | 30 | 128 | 0.5 (≈ 1.43 µM) | 32 | 30 | 1 (≈ 2.87 µM) | 1 (≈ 2.87 µM) | 2 (≈ 5.73 µM) | 1 (≈ 2.87 µM) | 0.5 (≈ 1.43 µM) | 0.5 (≈ 1.43 µM) | 2 (≈ 5.73 µM) | 30 | 1 (≈ 2.87 µM) | 1 (≈ 2.87 µM) | 2 (≈ 5.73 µM) | 0.25 (≈ 0.717 µM) | Ratio [6]: 128; CC50 [7]: 20 µM; Ratio [11]: 128; Ratio [19]: 128; Ratio [20]: 128; Ratio [22]: 128; Ratio [25]: 128; Ratio [26]: 128; CC50 [28]: 11 µM; EC50 [29]: > 20 µM; EC50 [30]: > 11 µM; MIC [32]: 50 µg/mL (≈ 143 µM); EC50 [33]: > 10 µM |
